Bioassay records from PubChem BioAssay.
Rows were chosen to be rich in hits. Some 2.3% of all compounds tested hit in one or more screens of this group.
TRPC6 inhibitor – mouse TRPC6 channel inhibition. Q61143. HEK293-TRPC6, membrane potential dye, ACh-evoked depolarization; hits give low values. B-score at 10 µM. 1.1% of 310,000 active;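 active = B-score under library mean minus 3 SD, initial fluorescence not abnormally high, positive integrated signal ratio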;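 also: B-score derived from integrated fluorescence ratio over the kinetic read; more negative B-score means stronger inhibition of depolarization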
TRPC4 block – inhibitors of mouse TRPC4 channel; Q9QUQ5; 0.39% of 300,000 active; AID 2247; HEK293 TRPC4beta/mu-opioid, DAMGO-evoked Fluo4 calcium flux; hits give low values; B-score at 10 µM;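 active = B-score over 3 SD under the library average, no early fluorescence shift, positive overall ratio signal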
Target sequence (Q9QUQ5 whole entry, looked up): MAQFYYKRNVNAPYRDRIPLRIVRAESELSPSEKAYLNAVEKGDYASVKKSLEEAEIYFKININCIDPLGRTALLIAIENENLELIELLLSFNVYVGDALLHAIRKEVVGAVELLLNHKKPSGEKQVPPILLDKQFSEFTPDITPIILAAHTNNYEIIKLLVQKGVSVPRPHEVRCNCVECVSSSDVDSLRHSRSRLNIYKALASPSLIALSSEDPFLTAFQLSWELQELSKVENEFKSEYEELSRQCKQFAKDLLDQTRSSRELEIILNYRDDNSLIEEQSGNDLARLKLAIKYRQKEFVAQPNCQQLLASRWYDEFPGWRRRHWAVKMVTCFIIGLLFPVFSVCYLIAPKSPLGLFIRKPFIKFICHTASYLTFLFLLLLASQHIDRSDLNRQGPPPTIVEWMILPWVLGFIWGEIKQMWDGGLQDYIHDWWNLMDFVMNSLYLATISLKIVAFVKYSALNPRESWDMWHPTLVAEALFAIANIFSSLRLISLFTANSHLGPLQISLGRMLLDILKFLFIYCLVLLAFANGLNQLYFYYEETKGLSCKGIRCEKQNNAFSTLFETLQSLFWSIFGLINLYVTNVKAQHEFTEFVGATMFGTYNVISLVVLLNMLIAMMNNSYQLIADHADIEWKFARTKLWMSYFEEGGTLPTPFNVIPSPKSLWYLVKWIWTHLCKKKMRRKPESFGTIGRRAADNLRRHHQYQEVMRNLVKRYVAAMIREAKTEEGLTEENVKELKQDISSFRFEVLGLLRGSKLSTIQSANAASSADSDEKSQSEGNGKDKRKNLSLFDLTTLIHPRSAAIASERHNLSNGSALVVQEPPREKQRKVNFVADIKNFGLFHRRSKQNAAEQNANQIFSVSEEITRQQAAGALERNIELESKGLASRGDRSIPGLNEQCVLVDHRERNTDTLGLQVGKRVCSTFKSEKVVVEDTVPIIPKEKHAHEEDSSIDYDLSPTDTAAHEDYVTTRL
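Assay system: HEK293 cells with stable TRPC4beta plus mu-opioid receptor expression; Probe or stimulus: DAMGO in two steps, submaximal then maximal; Dosing: single-point compound dosing; Measured by: Fluo4 calcium-dye fluorescence, kinetic read; Read-out basis: B score from integrated Fluo4 fluorescence ratio.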
TRPC6 activator – mouse TRPC6 channel activation; HEK293-TRPC6 membrane potential dye fluorescence; hits give high values; B-score at 10 µM; Q61143; AID 2550; 0.13% of 310,000 active;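 active = B-score of the integrated fluorescence ratio above library mean plus 3 SD, and starting fluorescence ratio within library mean plus 5 SD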;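 also: higher score means more depolarization so channel activation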
TRPC4 act – TRPC4 (mouse) channel activation. Q9QUQ5. HEK293 TRPC4beta/mu-opioid, Fluo4 calcium fluorescence; hits give high values. B-score at 10 µM. 0.49% of 310,000 active;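 active = B-score above 5 SD of library B-scores, and initial fluorescence ratio not above library mean plus 5 SD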;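 also: positive B-score marks a calcium rise read as TRPC4 activation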
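Assay system – TRPC4beta and mu-opioid receptor HEK293 stable cells · Measured by – Fluo4 fluorescence, kinetic · Schedule – dye loading 45 min room temperature, 110 s kinetic read · Read-out – B-scored integrated calcium fluorescence ratio · Controls – buffer and maximal DAMGO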
TRPC4 potent – allosterically enhances the mouse TRPC4 cation channel; HEK293 TRPC4beta/mu-opioid, DAMGO EC20, Fluo-4 Ca2+ flux; hits give high values; B-score at 10 µM; 0.42% of 310,000 active;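 active = B-score of calcium response area above 5 SD of library B-scores, with initial fluorescence ratio within 5 SD of library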;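 also: B-score of integrated fluorescence ratio over time as area under calcium response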
TRPC4 sel inh 2 – second selectivity test of TRPC6 inhibitors: effect on mouse TRPC4; shares compounds with TRPC6 inhibitor; HEK293 TRPC4/MOR, membrane potential dye fluorescence; channel activated by saturating DAMGO dose; inhibition, % at 10 µM; 42% of 920 active;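 active = compounds whose fluorescence signal differed from control wells by over 3 SD, either direction, in both duplicate plates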
TRPC4 spec – selectivity of TRPC6 inhibitors: effect on mouse TRPC4; shares compounds with TRPC6 inhibitor; HEK293 TRPC4/mu-opioid, membrane potential fluorescence; activity change, negative = inhibition, % at 10 µM; 61% of 920 active; AID 2777;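 active = rise or fall in signal beyond 3 SD of buffer-only wells in both replicate plates, either sign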;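 also: integrated kinetic ratio of fluorescence range over baseline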
HEK293 MPD ctr 2-1 – second check of TRPC6 inhibitor effects in parental HEK293 cells | 31% of 920 active | parental HEK293 membrane potential dye fluorescence; maximal acetylcholine challenge after compound addition | signal change vs control, % at 10 µM | shares compounds with TRPC6 inhibitor;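 active = membrane potential signal moving either way by over 3 SD of the maximum-effect control, in both duplicate plates, meaning non-specific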
HEK293 MPD ctr-1 – parental HEK293 nonspecific activity of TRPC6 inhibitors | shares compounds with TRPC6 inhibitor | parental HEK293 membrane potential dye fluorescence | membrane potential signal change, % at 10 µM | 60% of 920 active | AID 2780;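 active = membrane potential signal shifting up or down by more than 3 SD of buffer-only wells, on both duplicate plates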
HEK293 MPD ctr-2 – parental HEK293 nonspecific activity of TRPC6 modulators. shares compounds with TRPC6 inhibitor. membrane potential dye fluorescence. membrane potential signal change, % at 10 µM. 51% of 2,400 active;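 active = membrane potential signal moves up or down beyond 5 SD from buffer-only wells, on both duplicate plates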
HEK293 MPD ctr 2-2 – parental HEK293 nonspecific activity of TRPC6 modulators, second screen | shares compounds with TRPC6 inhibitor | membrane potential dye fluorescence; after compound, maximal acetylcholine stimulation | inhibition, % at 10 µM | 14% of 2,400 active;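 active = membrane potential signal drops by more than 5 SD from the mean control signal, in both duplicate plates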;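 also: plate controls were acetylcholine ECmax control wells for no effect and buffer only wells for full effect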
TRPC4/MOR mod – mouse TRPC4 off-target activity of TRPC6 modulators | shares compounds with TRPC6 inhibitor | HEK293 TRPC4/mu-opioid, membrane potential fluorescence | percent change from control (negative = decrease, positive = increase), % at 10 µM | 69% of 2,400 active;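 active = membrane potential signal moved up or down beyond 5 SD of buffer control wells, in both duplicate plates, actives on both sides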;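 also: plate controls were assay buffer wells for no effect and DAMGO maximal-effect wells for full effect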
TRPC4 ctr inh 2 – second selectivity test of TRPC6 modulators against mouse TRPC4; HEK293 TRPC4/mu-opioid, membrane potential dye fluorescence; stimulated with maximal-effect DAMGO; shares compounds with TRPC6 inhibitor; 55% of 2,400 active; inhibition, % at 10 µM;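 active = drop in membrane potential signal beyond 5 SD of the control wells in both duplicate plates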;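 also: TRPC4 counter screen for TRPC6 hits run under conditions tuned for TRPC6 not TRPC4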
TRPC6 inh conf – confirmation of mouse TRPC6 inhibitors; shares compounds with TRPC6 inhibitor; HEK293-TRPC6, membrane potential dye, ACh-evoked depolarization; inhibition, % at 10 µM; 43% of 3,300 active; AID 488960;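 active = fluorescence ratio falls more than 5 SD below the full-stimulation control mean, in both duplicate runs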;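 also: integrated fluorescence ratio of peak minus minimum over baseline after agonist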
TRPC6 act confirm – confirmation of mouse TRPC6 activators | 11% of 2,800 active | AID 488961 | shares compounds with TRPC6 inhibitor | activation, % at 10 µM | HEK293-TRPC6 membrane potential dye fluorescence, FDSS;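 active = ratio signal rise beyond 5 SD above unstimulated control wells' mean, seen in both duplicate runs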;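 also: plate controls were buffer EC0 wells for no effect and acetylcholine ECmax response for full effect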
Starred values were filed as active, the others as inactive.

Screening CCOC(=O)c1cnc2c(ccc3ccccc32)c1NCCO returned TRPC6 inhibitor inactive, TRPC4 block inactive, TRPC6 activator inactive, TRPC4 act inactive and TRPC4 potent inactive.
`CCCN(CCC)CCCNc1ccc(C(=O)Nc2cccc(OC)c2)cc1[N+](=O)[O-]` gave TRPC6 inhibitor -7.3*, TRPC4 block inactive, TRPC6 activator inactive, TRPC4 act inactive, TRPC4 potent inactive, TRPC4 sel inh 2 55%*, TRPC4 spec -18%*, HEK293 MPD ctr 2-1 inactive, HEK293 MPD ctr-1 inactive, TRPC6 inh conf inactive and TRPC6 act confirm inactive.
For N=C(SC1CC(=O)N(c2ccc(F)cc2)C1=O)N1N=C(c2ccccc2)CC1c1ccccc1 (stereo not drawn) the results were TRPC6 inhibitor -7.7*, TRPC4 block inactive, TRPC6 activator inactive, TRPC4 act inactive, TRPC4 potent inactive, TRPC4 sel inh 2 inactive, TRPC4 spec inactive, HEK293 MPD ctr 2-1 inactive, HEK293 MPD ctr-1 inactive, TRPC6 inh conf inactive and TRPC6 act confirm inactive.
`COc1cccc(CN2CCC(n3nccc3NC(=O)CCOc3ccccc3)CC2)c1O` gave TRPC6 inhibitor -10*, TRPC4 block inactive, TRPC6 activator inactive, TRPC4 act inactive, TRPC4 potent inactive, TRPC4 sel inh 2 inactive, TRPC4 spec 1.8%*, HEK293 MPD ctr 2-1 inactive, HEK293 MPD ctr-1 0.8%*, TRPC6 inh conf inactive and TRPC6 act confirm inactive.
For COCc1ccc(CN2CCCC(CCC(=O)NCc3cccc(OC)c3)C2)o1 (stereo not drawn) the results were TRPC6 inhibitor inactive, TRPC4 block inactive, TRPC6 activator inactive, TRPC4 act inactive and TRPC4 potent inactive.
CC[n+]1cccc(-c2nc3ccccc3s2)c1 was read as TRPC6 inhibitor -5.5*, TRPC4 block inactive, TRPC6 activator inactive, TRPC4 act inactive, TRPC4 potent inactive, HEK293 MPD ctr-2 -162%*, HEK293 MPD ctr 2-2 inactive, TRPC4/MOR mod -26%*, TRPC4 ctr inh 2 inactive, TRPC6 inh conf inactive and TRPC6 act confirm inactive.
Screening CCOC(=O)c1ccc2c(c1)nc(-c1ccccn1)n2CC returned TRPC6 inhibitor -5.5*, TRPC4 block inactive, TRPC6 activator inactive, TRPC4 act inactive, TRPC4 potent inactive, HEK293 MPD ctr-2 inactive, HEK293 MPD ctr 2-2 inactive, TRPC4/MOR mod inactive, TRPC4 ctr inh 2 inactive, TRPC6 inh conf inactive and TRPC6 act confirm inactive.
Cc1ccc2nc3c(cc(C(=O)NCC4CCCO4)c(=N)n3C3CCCC3)c(=O)n2c1 (stereo not drawn) was read as TRPC6 inhibitor inactive, TRPC4 block inactive, TRPC6 activator inactive, TRPC4 act inactive and TRPC4 potent inactive.
Cc1ccc(C(C)C)c(OCc2nn(CC(=O)c3ccc(Cl)cc3)c3[n+]2CCCCC3)c1 was read as TRPC6 inhibitor inactive, TRPC4 block inactive, TRPC6 activator inactive, TRPC4 act inactive and TRPC4 potent inactive.
Screening CCN(CC)S(=O)(=O)c1ccc(NN=C2CCN(C)CC2)c([N+](=O)[O-])c1 returned TRPC6 inhibitor -7.2*, TRPC4 block inactive, TRPC6 activator inactive, TRPC4 act inactive, TRPC4 potent inactive, HEK293 MPD ctr-2 -83%*, HEK293 MPD ctr 2-2 inactive, TRPC4/MOR mod -20%*, TRPC4 ctr inh 2 39%*, TRPC6 inh conf inactive and TRPC6 act confirm inactive.
Screening Cc1cccc(C(=O)NC2CCN(CC(=O)Nc3ccccc3Cl)CC2)c1 returned TRPC6 inhibitor inactive, TRPC4 block inactive, TRPC6 activator inactive, TRPC4 act inactive and TRPC4 potent inactive.
For CCCCCNc1nc(N2CCCC2)c2c(c1C#N)CCN(C)C2 the results were TRPC6 inhibitor -6.6*, TRPC4 block inactive, TRPC6 activator inactive, TRPC4 act inactive, TRPC4 potent inactive, TRPC4 sel inh 2 41%*, TRPC4 spec -22%*, HEK293 MPD ctr 2-1 inactive, HEK293 MPD ctr-1 -272%*, TRPC6 inh conf 71%* and TRPC6 act confirm inactive.
CCn1c(CN(C)c2ccccc2)nc2ccccc21 was read as TRPC6 inhibitor inactive, TRPC4 block inactive, TRPC6 activator inactive, TRPC4 act inactive and TRPC4 potent inactive.
Cc1cc(C)cc(NC(=O)CCCN2C(=O)C(c3ccccc3)Oc3cccnc32)c1 (stereo not drawn) was read as TRPC6 inhibitor inactive, TRPC4 block inactive, TRPC6 activator inactive, TRPC4 act inactive and TRPC4 potent inactive.
`CN(C(=O)c1ccc2ccccc2c1)c1ccccn1` gave TRPC6 inhibitor inactive, TRPC4 block inactive, TRPC6 activator inactive, TRPC4 act inactive and TRPC4 potent inactive.
For CC1CN(C2=Nc3cccc4cccc2c34)CC(C)O1 (stereo not drawn) the results were TRPC6 inhibitor -7.3*, TRPC4 block inactive, TRPC6 activator inactive, TRPC4 act inactive, TRPC4 potent inactive, HEK293 MPD ctr-2 -152%*, HEK293 MPD ctr 2-2 inactive, TRPC4/MOR mod -72%*, TRPC4 ctr inh 2 46%*, TRPC6 inh conf 58%* and TRPC6 act confirm inactive.
